High-throughput results: PubChem BioAssay, several laboratories
HSF1 inhib: HSF1 inhibition; AID 2098; activity change, negative = inhibition, % at 7.5 µM (by protocol); 300,000 compounds, 0.77% hits; NIH3T3-HGL HSE-luciferase, MG132-induced, luminescence 8 h; active compounds read low;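 active = more than half of replicate wells show activity change below -50%, luminescence cut by over half; inconclusive = some wells, but at most half, below -50%; inactive = no replicate well below -50%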;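 note: luciferase reports HSF-1 transcriptional activity via heat shock element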
PHOSPHO1 inh: PHOSPHO1 (human) inhibition; recombinant PHOSPHO1, absorbance phosphatase assay; 290,000 compounds, 1.1% hits; inhibition, % at 13.3 µM; Q8TCT1; AID 1565; in the data active = inhibition above about 60%
CHT inh: human CHT choline transport inhibition; B-score at 10 µM; AID 488975; CHT-expressing cells, membrane potential dye, choline response; active compounds read low; 310,000 compounds, 0.86% hits; Q9GZV3;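 active = B-score over 3 SD under the library average, and starting fluorescence ratio not unusually high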;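 note: choline stimulus applied at its EC90 after an EC20 pre-addition; B-score computed on integrated fluorescence ratio after choline addition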
Target sequence (Q9GZV3 whole entry, looked up): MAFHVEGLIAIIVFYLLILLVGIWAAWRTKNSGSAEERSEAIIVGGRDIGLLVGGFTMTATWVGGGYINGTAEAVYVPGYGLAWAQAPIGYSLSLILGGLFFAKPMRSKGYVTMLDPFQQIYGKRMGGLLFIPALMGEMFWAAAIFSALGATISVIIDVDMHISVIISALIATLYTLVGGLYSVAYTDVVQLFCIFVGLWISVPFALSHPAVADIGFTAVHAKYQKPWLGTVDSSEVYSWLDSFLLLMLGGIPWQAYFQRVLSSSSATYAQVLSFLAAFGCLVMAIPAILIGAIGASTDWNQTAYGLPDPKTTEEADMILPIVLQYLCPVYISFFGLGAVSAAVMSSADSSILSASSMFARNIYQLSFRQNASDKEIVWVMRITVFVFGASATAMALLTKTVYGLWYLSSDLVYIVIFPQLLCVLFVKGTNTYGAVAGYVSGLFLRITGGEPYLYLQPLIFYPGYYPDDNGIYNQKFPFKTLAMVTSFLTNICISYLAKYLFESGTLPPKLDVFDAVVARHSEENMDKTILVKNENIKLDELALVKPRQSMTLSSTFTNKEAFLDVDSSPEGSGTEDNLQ
CHT PAM: human CHT allosteric activation | CHT-expressing cells, membrane potential dye, choline EC20; active compounds read high; LV-AA mutant CHT in HEK293 cells | B-score at 10 µM | 310,000 compounds, 0.49% hits | AID 488977;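 active = initial fluorescence not abnormally high and integrated response B-score, plate-corrected, over 3 SD above library mean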
Hep lipid drop: modulators of hepatic lipid droplet formation; inhibition, % at 6.5 µM; AID 1656; 240,000 compounds, 0.4% hits; AML12 mouse hepatocytes, oleate lipid droplets, BODIPY imaging;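 active = lipid droplet intensity inhibited by at least 50%, with more than 500 cells counted; inconclusive = wells with under 300 cells, treated as cytotoxic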
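Assay system: AML12 mouse liver cells | Compound dosing: One dose, 6.5 µM compound | Read-out basis: Droplet intensity reduction, % inhibition | Measured by: Fluorescence imaging, 20x objective, two fields per well | Schedule: Overnight treatment with compound plus oleate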
HSF-1 act: increases HSF-1 driven luciferase reporter signal | NIH3T3-HGL HSF-1 luciferase reporter, MG132, 8 h; 100% = twice DMSO control signal | activation, % at 9 µM | 300,000 compounds, 1.7% hits | AID 504408;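 active = mean replicate activation of at least 50% with a set share of replicates each reaching 50%; inconclusive = only one of those two conditions met; inactive = mean below 50% and too few replicates reaching it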
Each line names hits and unclear results; the compound was inactive in the other large screens. A selection: hits, their analogues and other compounds. The true share with any hit is near 4.9%.

Cc1ccc(-n2nnnc2CNC(=O)c2ccc([N+](=O)[O-])o2)cc1C	HSF-1 act inconclusive (no result: PHOSPHO1 inh, Hep lipid drop)
COc1cccc(CNc2nc3ccccc3n2C(C)C)c1O	HSF-1 act 182 (no result: CHT inh, CHT PAM, Hep lipid drop)
O=C(c1cc(-c2ccc(F)cc2)on1)N1CCCC1	HSF-1 act 62 (no result: Hep lipid drop)
CC(C)(C)c1ccc(/C=N/N2C(=O)CSC2=S)cc1	HSF1 inhib -77
COc1ccc(Cc2n[nH]c(=O)c3ccccc23)cc1OC	none (no result: Hep lipid drop)
O=C(CSc1nc2ccccc2nc1SCC(=O)N1CCCCC1)N1CCCCC1	PHOSPHO1 inh 71 (no result: Hep lipid drop)
CCN1C/C(=C/c2ccc(OC)c(O)c2)C(=O)/C(=C/c2ccc(OC)c(O)c2)C1	HSF1 inhib -79
OCC[C@@H]1C[C@@H](O)[C@H](O)[C@@]2(Cc3ccccc3CO2)O1	HSF1 inhib -66
CCN(c1ccc(OC)cc1)c1ncnc2nc[nH]c12	HSF1 inhib -64
CCc1ccc(OCC(=O)NNC(=O)c2nn(CC)c(=O)c3ccccc23)cc1	none
CCOc1cc(C2CC(=O)N3CN(C4CCCCC4)CSC3=C2C#N)ccc1O (stereo not given)	none
COC(=O)CCC(=O)Nc1cccc2c(NC(=O)CCC(=O)OC)cccc12	none
CCOC(=O)Nc1ccc2ncn(C)c(=O)c2c1	none (no result: Hep lipid drop)
COc1ccc(-n2cnnc2SC(C)C(=O)Nc2cccc([N+](=O)[O-])c2)cc1 (stereo not given)	none
O=C(NCCc1cccc(F)c1)[C@@H]1CSC2c3ccccc3C(=O)N21 (stereo not given in full)	none (no result: Hep lipid drop)
CCOC(=O)c1nc(N2CCN(C(=O)OCC)CC2)c2c3c(sc2n1)CCCC3	CHT inh -5.9 (no result: Hep lipid drop)
O=C(Nc1cccc(-c2cn3ccccc3n2)c1)c1cnccn1	HSF-1 act 54
CC(C)(C)c1csc(NC(=O)c2cccs2)n1	HSF-1 act 55
O=C(CC1Sc2ccccc2NC1=O)c1ccc(Br)cc1 (stereo not given)	HSF-1 act 70
O=[N+]([O-])c1ccc(C(O)CSC(=S)N2CCCCC2)cc1 (stereo not given)	HSF-1 act 70
O=C(NNC(=O)c1ccc[nH]1)Nc1cccc(C(F)(F)F)c1	none
COc1ccc([C@@H]2C[C@H](c3ccccc3)Oc3cc(C)cc(C)c32)cc1	none (no result: CHT inh, CHT PAM)
Cc1nc2nc(C)n(-c3ccccc3)c2s1	PHOSPHO1 inh 71 (no result: HSF1 inhib, Hep lipid drop, HSF-1 act)
CCOC(=O)C1C(c2ccc(O)c(OCC)c2)NC(=S)NC1(O)C(F)(F)F (stereo not given)	none (no result: Hep lipid drop)
COc1ccc(S(=O)(=O)NCCSCc2ccccc2C)cc1Br	none (no result: Hep lipid drop)
COC(=O)Cc1c(C)nc2nc(NCc3ccc(Cl)cc3)[nH]n2c1=O	PHOSPHO1 inh 80
COc1ccccc1CCNC(=O)Cc1cccs1	none
CC(Oc1ccccc1)C(=O)Nc1ccc(S(=O)(=O)Nc2nccs2)cc1 (stereo not given)	none
Cc1ccc2nc(NC(=O)c3ccc(OCC4CCCO4)cc3)sc2c1 (stereo not given)	HSF-1 act 57 (no result: Hep lipid drop)
COc1ccccc1N1CCN(/N=C\c2ccc(C)o2)CC1	HSF-1 act 63 (no result: Hep lipid drop)
COc1ccc(/C=N/Nc2cc(OC)ncn2)cc1	HSF-1 act 69
Cc1cc(/C=C2/C(=O)NN(c3ccccc3)C2=O)c(C)n1-c1cccc(O)c1	HSF1 inhib -63.3
Cc1noc(/C=C/c2ccco2)c1S(=O)(=O)N1CCC(C(=O)NCc2ccco2)CC1	HSF1 inhib -72 (no result: Hep lipid drop)
CC(=O)Nc1cccc(Oc2cnc3ccccc3n2)c1	none (no result: Hep lipid drop)
Cc1nnc(N2CCOCC2)c2nn(-c3ccccc3)c(C)c12	none
O=c1[nH]c(=S)n(C2CCCCC2)c(O)c1C=NCCN1CCOCC1	none
Cn1c(=O)c2c(nc(CN3CCC(C(N)=O)CC3)n2CCc2ccccc2)n(C)c1=O	none (no result: Hep lipid drop)
Cc1nn(CCc2n[nH]c(=S)n2-c2cccc(Cl)c2)c(C)c1[N+](=O)[O-]	PHOSPHO1 inh 93
COc1ccccc1NS(=O)(=O)c1cccc(-n2c(O)c(C=Nc3ccccc3C(=O)O)c3ccccc3c2=O)c1	Hep lipid drop 52
O=C(NC1CC1)c1ccc2c3c(cccc13)CC2	none
Cc1ccc(-n2c(N)c(C(=O)N3CCN(C)CC3)sc2=S)cc1	none
COc1ccc(NC(=O)c2ccccc2NC(=O)c2ccccc2C(=O)O)c(OC)c1	none
CCOC(=O)C(C(=O)OCC)C(Nc1ccc(Br)cc1)c1ccccc1 (stereo not given)	HSF-1 act 300.8 (no result: Hep lipid drop)
O=C(C1CCCO1)N1CCN(Cc2c(O)ccc3ccccc23)CC1 (stereo not given)	PHOSPHO1 inh 104
O=C(NN1C(=O)/C(=C/C=C/c2ccco2)SC1=S)c1ccccc1O	PHOSPHO1 inh 86
O=[N+]([O-])c1ccc(N/N=C/c2ccccc2O)cc1	HSF-1 act 73
O=C(/C=C\c1ccccc1OC(=O)c1ccccc1F)c1cc2ccccc2o1	HSF-1 act 166
COc1cccc(NC(=S)N2CCCC2)c1	HSF-1 act 57.1
CCN(c1ccccc1)S(=O)(=O)c1cc(NC(=O)Nc2ccccc2C#N)ccc1Cl	HSF-1 act 59
COC(=O)c1sc(N)c(C(=O)OC)c1COC(=O)C12CC3CC(CC(O)(C3)C1)C2	none
O=C1SC(SCc2ccccc2Cl)=N/C1=C\c1ccc(C(=O)O)cc1	none
CNC(=O)c1nnsc1S(=O)(=O)c1ccc(Cl)cc1	HSF-1 act 158 (no result: CHT inh, CHT PAM)
Nc1c(-c2ccccc2)nc(Cl)nc1-c1ccccc1	none (no result: Hep lipid drop)
Cc1ccc(C)c2[nH]c(=O)c(CN(CC3CCCO3)S(=O)(=O)c3ccc4c(c3)OCCO4)cc12 (stereo not given)	none (no result: Hep lipid drop)
CCc1ccc(NC(=O)c2cc(C)on2)cc1	HSF-1 act 58 (no result: Hep lipid drop)
Cc1cc(SCC(=O)c2cccc([N+](=O)[O-])c2)nc(=O)[nH]1	none
O=Cc1ccc(N2CCCC2)o1	none
NS(=O)(=O)c1ccc(NC(=O)CCC(=O)N2CCOCC2)cc1	none
CCSc1nnc([C@H](Cc2c[nH]c3ccccc23)NC(=O)OC(C)(C)C)o1	HSF-1 act 59
Cc1ccc(OC(=O)COc2ccccc2C)c(-n2nc3ccccc3n2)c1	none
NC(=O)c1ccc(N=Nc2c(-c3ccccc3)[nH]n(-c3ccccc3)c2=O)cc1	none
C/C(=N\NC(=O)c1[nH]c2c([N+](=O)[O-])cc(C)cc2c1-c1ccccc1)c1cccnc1	none (no result: Hep lipid drop)
CCn1ncc(Br)c1C(=O)Nc1cccc(F)c1	none
CCCC[C@@H](CNC)NC[C@H](Cc1ccc(O)cc1)NCCc1ccc(OCC)cc1	HSF1 inhib -80
COc1ccc(-c2cc(C(F)(F)F)c(C#N)c(SCC(=O)O)n2)cc1OC	none
Cc1cc(-n2c(C)cc(C(=O)CSc3nnnn3-c3ccccc3)c2C)no1	none (no result: Hep lipid drop)
